pIC50: −log10 of the molar value. ≈ marks a conversion by molar mass, not a printed value.
How the values were obtained:
[1] = Ratio of AUC in rat brain to plasma at 1.0 mg/kg, po and 0.5 mg/kg, iv; type: ADME, organism-based; details: read-out: Ratio AUC
Procedure, shortened: (§1)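 Rat pharmacokinetics after a 1.0 mg/kg oral dose and a 0.5 mg/kg intravenous dose. Blood clearance, oral blood Cmax, brain:blood AUC ratio and oral bioavailability determined.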

[2] = test system: Brain; assay: fCmax in rat brain at 1.0 mg/kg, po; type: ADME, organism-based; set-up: dose 1 mg/kg, route oral; details: in vivo
[3] = Clearance in rat at 1.0 mg/kg, po and 0.5 mg/kg, iv; type: ADME, organism-based; details: in vivo; procedure, shortened: as §1
[4] = Cmax in rat brain at 1.0 mg/kg, po; type: ADME, organism-based; set-up: dose 1 mg/kg, route oral
[5] = Solubility of the compound; type: physicochemical
[6] = biological target: Metabotropic glutamate receptor 5 (Mus musculus, UniProt Q3UVX5); assay: Antagonist activity at mGluR5 in mouse astrocytes assessed as inhibition of L-quisqualate induced calcium release by FLIPR assay; type: functional, cell-based
Chain of Metabotropic glutamate receptor 5 (Mus musculus, UniProt Q3UVX5) (Q3UVX5 whole entry): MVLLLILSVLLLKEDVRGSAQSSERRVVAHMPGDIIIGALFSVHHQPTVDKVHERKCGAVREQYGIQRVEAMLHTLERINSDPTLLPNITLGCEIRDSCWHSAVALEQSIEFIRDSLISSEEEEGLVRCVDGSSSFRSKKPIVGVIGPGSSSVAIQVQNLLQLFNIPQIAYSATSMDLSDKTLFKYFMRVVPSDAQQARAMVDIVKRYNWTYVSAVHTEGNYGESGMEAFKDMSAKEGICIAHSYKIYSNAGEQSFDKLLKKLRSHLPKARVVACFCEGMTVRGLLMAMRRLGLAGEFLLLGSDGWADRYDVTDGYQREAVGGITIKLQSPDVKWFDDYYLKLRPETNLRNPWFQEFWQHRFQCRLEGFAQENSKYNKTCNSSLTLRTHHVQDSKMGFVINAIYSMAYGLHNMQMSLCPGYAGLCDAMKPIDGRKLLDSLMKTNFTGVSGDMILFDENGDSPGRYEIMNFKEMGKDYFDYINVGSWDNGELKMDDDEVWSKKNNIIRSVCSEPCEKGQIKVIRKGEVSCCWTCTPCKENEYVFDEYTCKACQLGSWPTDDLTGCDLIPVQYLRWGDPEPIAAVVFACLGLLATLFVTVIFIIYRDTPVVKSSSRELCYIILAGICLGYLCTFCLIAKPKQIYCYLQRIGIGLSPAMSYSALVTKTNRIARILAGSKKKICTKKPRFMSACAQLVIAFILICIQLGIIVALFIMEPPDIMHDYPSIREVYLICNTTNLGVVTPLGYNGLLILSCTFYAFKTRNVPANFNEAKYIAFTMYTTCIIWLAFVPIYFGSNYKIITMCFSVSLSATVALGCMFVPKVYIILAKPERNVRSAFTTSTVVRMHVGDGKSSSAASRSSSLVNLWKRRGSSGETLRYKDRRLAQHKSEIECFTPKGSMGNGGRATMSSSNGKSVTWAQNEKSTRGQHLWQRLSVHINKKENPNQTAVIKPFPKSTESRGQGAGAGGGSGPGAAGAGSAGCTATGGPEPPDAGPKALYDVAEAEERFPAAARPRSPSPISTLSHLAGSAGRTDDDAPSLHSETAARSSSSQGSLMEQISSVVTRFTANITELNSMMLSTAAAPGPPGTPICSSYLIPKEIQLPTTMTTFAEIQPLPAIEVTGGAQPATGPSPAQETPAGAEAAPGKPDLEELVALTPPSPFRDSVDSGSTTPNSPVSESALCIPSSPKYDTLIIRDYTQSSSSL
Procedure, shortened: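 Primary cortical astrocytes from CD1 mouse pups aged 1–3 days. Cultures re-plated after 5 days to remove neurons and grown at 37 °C to confluence (10–14 d), then plated for 2 days. Cells pre-incubated with antagonist concentration-response curves and challenged with the day's EC80 of L-quisqualate. Intracellular calcium monitored on FLIPR to give fpKi.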

[7] = biological target: T1, Metabotropic glutamate receptor 5 (Homo sapiens, UniProt P41594); assay: Antagonist activity at human mGluR5 expressed in CHO cells assessed as glutamate induced calcium mobilization
T1 sequence (P41594 whole entry): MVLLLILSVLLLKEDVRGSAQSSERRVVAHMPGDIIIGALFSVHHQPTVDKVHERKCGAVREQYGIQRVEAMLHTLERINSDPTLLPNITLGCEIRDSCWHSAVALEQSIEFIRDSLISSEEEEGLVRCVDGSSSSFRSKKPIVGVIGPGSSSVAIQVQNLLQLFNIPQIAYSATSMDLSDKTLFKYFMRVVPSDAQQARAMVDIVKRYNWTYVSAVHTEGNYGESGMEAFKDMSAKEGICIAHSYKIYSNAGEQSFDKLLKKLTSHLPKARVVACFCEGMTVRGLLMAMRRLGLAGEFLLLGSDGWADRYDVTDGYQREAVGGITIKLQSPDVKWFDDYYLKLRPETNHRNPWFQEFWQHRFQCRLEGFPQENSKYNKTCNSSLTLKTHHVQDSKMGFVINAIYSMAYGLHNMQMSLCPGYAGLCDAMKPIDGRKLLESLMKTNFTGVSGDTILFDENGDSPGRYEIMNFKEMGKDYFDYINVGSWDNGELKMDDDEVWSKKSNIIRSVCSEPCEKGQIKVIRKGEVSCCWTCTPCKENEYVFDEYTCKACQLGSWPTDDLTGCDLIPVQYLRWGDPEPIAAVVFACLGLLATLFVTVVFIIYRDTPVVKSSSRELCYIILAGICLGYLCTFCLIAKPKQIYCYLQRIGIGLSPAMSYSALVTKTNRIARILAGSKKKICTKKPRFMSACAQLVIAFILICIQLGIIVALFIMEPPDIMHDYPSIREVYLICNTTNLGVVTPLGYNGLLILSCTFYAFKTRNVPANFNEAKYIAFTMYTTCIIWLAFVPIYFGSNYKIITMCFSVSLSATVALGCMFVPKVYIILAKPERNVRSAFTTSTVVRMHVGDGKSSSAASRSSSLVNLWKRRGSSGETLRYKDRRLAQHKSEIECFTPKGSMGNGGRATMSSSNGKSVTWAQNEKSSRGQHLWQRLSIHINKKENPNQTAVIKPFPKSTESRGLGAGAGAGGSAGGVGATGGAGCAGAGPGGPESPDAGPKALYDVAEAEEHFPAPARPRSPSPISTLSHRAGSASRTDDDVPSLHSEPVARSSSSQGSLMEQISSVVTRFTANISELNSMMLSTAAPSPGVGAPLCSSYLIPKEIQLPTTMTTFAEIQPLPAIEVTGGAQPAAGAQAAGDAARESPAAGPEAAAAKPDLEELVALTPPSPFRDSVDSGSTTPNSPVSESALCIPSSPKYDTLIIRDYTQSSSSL

[8] = Oral bioavailability in rat at 1.0 mg/kg; type: ADME, organism-based; details: in vivo; procedure, shortened: as §1
[9] = biological target: Metabotropic glutamate receptor 1 (Homo sapiens) (UniProt Q13255); assay: Antagonist activity at mGluR1
Chain of Metabotropic glutamate receptor 1 (Homo sapiens) (Q13255 whole entry, looked up): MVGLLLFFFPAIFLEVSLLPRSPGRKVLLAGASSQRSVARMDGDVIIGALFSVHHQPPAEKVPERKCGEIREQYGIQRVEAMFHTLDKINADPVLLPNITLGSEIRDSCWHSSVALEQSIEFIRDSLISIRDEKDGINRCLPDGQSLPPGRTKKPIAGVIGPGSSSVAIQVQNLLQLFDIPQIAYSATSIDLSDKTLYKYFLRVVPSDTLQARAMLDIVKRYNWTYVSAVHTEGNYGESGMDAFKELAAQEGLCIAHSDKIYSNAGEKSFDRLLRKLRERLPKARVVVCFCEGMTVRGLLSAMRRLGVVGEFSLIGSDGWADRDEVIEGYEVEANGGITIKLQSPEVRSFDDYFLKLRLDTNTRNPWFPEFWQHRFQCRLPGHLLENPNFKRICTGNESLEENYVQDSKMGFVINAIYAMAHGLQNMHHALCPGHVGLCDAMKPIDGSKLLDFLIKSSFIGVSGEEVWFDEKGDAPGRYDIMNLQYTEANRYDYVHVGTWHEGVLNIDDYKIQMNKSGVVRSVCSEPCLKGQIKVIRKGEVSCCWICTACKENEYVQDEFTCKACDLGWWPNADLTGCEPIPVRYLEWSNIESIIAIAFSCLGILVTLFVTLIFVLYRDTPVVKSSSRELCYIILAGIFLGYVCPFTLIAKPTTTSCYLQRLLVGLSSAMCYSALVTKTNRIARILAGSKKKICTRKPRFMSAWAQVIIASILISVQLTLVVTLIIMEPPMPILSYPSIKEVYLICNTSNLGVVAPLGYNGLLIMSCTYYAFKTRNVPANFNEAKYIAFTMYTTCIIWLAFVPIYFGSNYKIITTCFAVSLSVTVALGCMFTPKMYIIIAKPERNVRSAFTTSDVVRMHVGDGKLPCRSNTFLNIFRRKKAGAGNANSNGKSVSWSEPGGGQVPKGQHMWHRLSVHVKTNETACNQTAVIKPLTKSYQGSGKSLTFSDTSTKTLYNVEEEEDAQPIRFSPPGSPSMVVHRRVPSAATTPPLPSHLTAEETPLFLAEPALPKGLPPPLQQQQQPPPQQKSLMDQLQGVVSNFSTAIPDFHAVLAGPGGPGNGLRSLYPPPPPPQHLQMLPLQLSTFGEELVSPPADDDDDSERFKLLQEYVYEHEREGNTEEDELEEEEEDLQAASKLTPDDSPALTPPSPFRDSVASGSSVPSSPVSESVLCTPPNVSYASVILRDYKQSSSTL

[10] = Cmax in rat at 1.0 mg/kg, po; type: ADME, organism-based; set-up: dose 1 mg/kg, route oral; details: in vivo; procedure, shortened: as §1
[11] = biological target: T1, Metabotropic glutamate receptor 5; assay: Antagonist activity at human mGluR5 expressed in CHO cells assessed as […] calcium mobilization; type: functional, cell-based
Procedure, shortened: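 CHO cells stably expressing apo-aequorin, with human mGluR5 expression induced by doxycycline. Calcium mobilisation read by aequorin luminescence. Eleven-point concentration-response curves run in the presence of an EC80 of glutamate. pIC50 is the average of at least two curves.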

[12] = Lipophilicity, log D of the compound at pH 7.4; type: physicochemical; details: buffer
[13] = Fraction unbound in rat brain; type: ADME, tissue-based

**Q.** Which Kp [1] does the source give for `Cc1c([C@@H](C)OC(=O)Nc2ccccc2)sc2ncnn12` here?
**A.** 2

**Q.** And the fCmax [2]?
**A.** 30 nM

**Q.** And the clearance [3]?
**A.** 48 mL/min/kg

**Q.** And the Cmax [4]?
**A.** 250 nM

**Q.** And the solubility [5]?
**A.** 166 µg/mL (≈ 549 µM)

**Q.** What about the pIC50 [6] of the same compound?
**A.** 7.50

**Q.** And the pIC50 [7]?
**A.** 7.40

**Q.** What about the bioavailability [8] of the same compound?
**A.** 28%

**Q.** And the pIC50 [9]?
**A.** 4.50

**Q.** What about the Cmax [10] of the same compound?
**A.** 63 ng/mL

**Q.** With `Cc1c(C(C)OC(=O)NC2CCCCC2)sc2ncnn12` (stereo not given) as the compound, how does the pIC50 [11] read?
**A.** 5.50

**Q.** With `Cc1c(C(C)OC(=O)Nc2ccccc2Cl)sc2ncnn12` (stereo not given) as the compound, how does the pIC50 [11] read?
**A.** 6.30

**Q.** Which logD [12] does the source give for `Cc1c(C(C)OC(=O)Nc2cccc(Cl)c2)sc2ncnn12` (stereo not given) here?
**A.** 2.9

**Q.** What about the fraction unbound [13] of the same compound?
**A.** 0.009

**Q.** What about the pIC50 [11] of the same compound?
**A.** 7.40

**Q.** With `Cc1c(C(C)OC(=O)Nc2ccc(Cl)cc2)sc2ncnn12` (stereo not given) as the compound, how does the pIC50 [11] read?
**A.** 5.60

**Q.** Which results are given for `Cc1c(C(C)OC(=O)Nc2cccc(F)c2)sc2ncnn12` (stereo not given)?
**A.** logD [12]: 2.6; fraction unbound [13]: 0.017; pIC50 [11]: 7.30

**Q.** With `Cc1c(C(C)OC(=O)Nc2ccccc2)sc2nc(Cl)nn12` (stereo not given) as the compound, how does the pIC50 [11] read?
**A.** 8.00

**Q.** With `Cc1c(C(C)OC(=O)Nc2ccccc2)sc2nc(C3CC3)nn12` (stereo not given) as the compound, how does the pIC50 [11] read?
**A.** 7.90

**Q.** What does the source list for `Cc1c(C(C)OC(=O)Nc2ccccc2)sc2nc(-c3cccs3)nn12` (stereo not given)?
**A.** logD [12]: 3.7; fraction unbound [13]: < 0.001; pIC50 [11]: 8.10

**Q.** With `Cc1c(C(C)OC(=O)Nc2ccccc2)sc2nc(-c3ccc(F)cc3)nn12` (stereo not given) as the compound, how does the pIC50 [11] read?
**A.** 8.00

**Q.** With `Cc1c(C(C)OC(=O)Nc2ccccc2)sc2nc(C(F)(F)F)nn12` (stereo not given) as the compound, how does the pIC50 [11] read?
**A.** 7.40

**Q.** With `CC(OC(=O)Nc1ccccc1)c1cn2ncnc2s1` (stereo not given) as the compound, how does the pIC50 [7] read?
**A.** 5.00

**Q.** With `Cc1c(COC(=O)Nc2ccccc2)sc2ncnn12` as the compound, how does the pIC50 [7] read?
**A.** < 4.50

**Q.** With `O=C(Nc1ccccc1)OCc1cn2ncnc2s1` as the compound, how does the pIC50 [7] read?
**A.** < 4.50

**Q.** With `Cc1c(C(C)OC(=O)N(C)c2ccccc2)sc2ncnn12` (stereo not given) as the compound, how does the pIC50 [7] read?
**A.** < 4.50

**Q.** With `Cc1c([C@H](C)OC(=O)Nc2ccccc2)sc2ncnn12` as the compound, how does the pIC50 [7] read?
**A.** < 5.00

**Q.** With `Cc1c(C(C)OC(=O)Nc2ccccc2)sc2nccn12` (stereo not given) as the compound, how does the logD [12] read?
**A.** 2.4

**Q.** What about the pIC50 [7] of the same compound?
**A.** 7.90

**Q.** What about the fraction unbound [13] of the same compound?
**A.** 0.003

**Q.** With `Cc1c(C(C)OC(=O)Nc2ccccc2)sc2nncn12` (stereo not given) as the compound, how does the pIC50 [7] read?
**A.** 6.90

**Q.** For `Cc1c(C(C)OC(=O)Nc2cccnc2)sc2ncnn12` (stereo not given), which logD [12] is on record?
**A.** 1

**Q.** What about the pIC50 [7] of the same compound?
**A.** 6.50

**Q.** And the fraction unbound [13]?
**A.** 0.28

**Q.** Which logD [12] does the source give for `Cc1c(C(C)OC(=O)Nc2cccc(F)c2)sc2nncn12` (stereo not given) here?
**A.** 2

**Q.** And the pIC50 [7]?
**A.** 7.20

**Q.** What about the fraction unbound [13] of the same compound?
**A.** 0.068

**Q.** Which Kp [1] does the source give for `Cc1c([C@@H](C)OC(=O)Nc2cccc(F)c2)sc2nncn12` here?
**A.** 0.2

**Q.** And the clearance [3]?
**A.** 33 mL/min/kg

**Q.** And the solubility [5]?
**A.** 31 µg/mL (≈ 96.8 µM)

**Q.** And the pIC50 [6]?
**A.** 7.50

**Q.** What about the pIC50 [7] of the same compound?
**A.** 7.40

**Q.** And the bioavailability [8]?
**A.** 100%

**Q.** And the pIC50 [9]?
**A.** < 4.30

**Q.** And the Cmax [10]?
**A.** 210 ng/mL

**Q.** With `Cc1c(C(C)OC(=O)Nc2ccccc2)sc2ncnn12` (stereo not given) as the compound, how does the pIC50 [7] read?
**A.** < 4.50

Source: ChEMBL document CHEMBL1629432, “The identification of novel orally active mGluR5 antagonist GSK2210875” (Bioorg Med Chem Lett, 2010)
